# Bioassay records as filed in PubChem BioAssay.
# Rows were chosen to be rich in hits. Some 1.8% of all compounds tested hit in one or more screens of this group.
# CHRM5 antagonist – CHRM5 antagonism in calcium assay. P08912. CHO-hM5 cells, Fluo-8 calcium fluorescence, ACh EC80. inhibition, % at 3 µM. hit rate 0.59% among 360,000. AID 624040;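 active = inhibition above a per-plate cutoff, the mean of that plate's test compounds plus 3 SD, cut at about 27% in these data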;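 also: 0% = acetylcholine EC80 with DMSO and 100% = DMSO without agonist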
# M4 ag – agonists of human muscarinic M4 receptor (CHRM4) | P08173 | CHO-K1 hM4/Gqi5, Fluo-8 calcium fluorescence; vehicle 0%, full acetylcholine response 100% | hit rate 0.14% among 360,000 | activation, % at 3 µM;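 active = activation above the run mean over all test wells plus 3 SD, cut at about 32% in these data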;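 also: peak over basal fluorescence ratio per well then scaled between controls; 0% = DMSO wells and 100% = acetylcholine at EC100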
# Target sequence (P08173 whole entry, looked up): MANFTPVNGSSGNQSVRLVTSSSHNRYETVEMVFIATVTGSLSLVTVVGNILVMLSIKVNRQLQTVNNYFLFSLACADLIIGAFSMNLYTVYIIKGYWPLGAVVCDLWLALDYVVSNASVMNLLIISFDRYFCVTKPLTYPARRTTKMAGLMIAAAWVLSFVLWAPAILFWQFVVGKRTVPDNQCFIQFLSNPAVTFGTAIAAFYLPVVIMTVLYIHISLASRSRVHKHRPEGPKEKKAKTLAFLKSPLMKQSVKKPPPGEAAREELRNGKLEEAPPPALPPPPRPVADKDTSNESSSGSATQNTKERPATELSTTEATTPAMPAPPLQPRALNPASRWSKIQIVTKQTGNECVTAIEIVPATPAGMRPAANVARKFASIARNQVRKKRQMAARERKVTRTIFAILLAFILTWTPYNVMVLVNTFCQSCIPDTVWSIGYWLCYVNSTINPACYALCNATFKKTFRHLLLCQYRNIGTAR
# CHRM4 PAM – positive allosteric modulators of human muscarinic M4 receptor | CHO-K1 hM4/Gqi5, Fluo-8 calcium fluorescence, ACh EC20; 0% = ACh EC20, 100% = maximal ACh | hit rate 0.4% among 360,000 | activation, % at 3 µM | P08173 | AID 624126;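 active = activation above its plate's cutoff, the mean activation of sample wells plus 3 SD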
# M5 ag – agonists of human muscarinic M5 receptor (CHRM5). CHO-K1 hM5 cells, Fluo-8 calcium fluorescence; 0% DMSO wells, 100% maximal acetylcholine response. activation, % at 3 µM. hit rate 0.19% among 360,000. AID 624037;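 active = activation above the run's mean over test compounds plus 3 SD, cut at about 23% in these data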;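 also: signal is peak over basal fluorescence ratio across the kinetic read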
# M5 PAM – positive allosteric modulators of human muscarinic M5 receptor. P08912. CHO-K1 hM5, Fluo-8 calcium, ACh EC20 PAM; 0% = ACh EC20, 100% = ACh EC100. activation, % at 3 µM. hit rate 0.3% among 360,000. AID 624038;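 active = activation above the run cutoff, the mean activation of all test compounds plus 3 SD, cut at about 18% in these data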
#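 System – CHO-K1 hM5 cells · Compound – 3 µM, single dose · Incubation – compound preincubation 140 s before EC20 acetylcholine addition · Technique – Fluo-8 calcium fluorescence · Measure – Max/basal fluorescence ratio as % of EC20–EC100 ACh window · Benchmarks – low control EC20 acetylcholine (0%), high control EC100 acetylcholine (100%) · Replication – singlicate, one well per test compound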
# CHRM4 antagonist – antagonists of human muscarinic M4 receptor (CHRM4); P08173; CHO-hM4 cells, ACh EC80, Fluo-8 calcium fluorescence; inhibition, % at 3 µM; hit rate 0.73% among 360,000;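 active = inhibition above its plate's cutoff, the mean inhibition of sample wells plus 3 SD, cut at about 27% in these data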;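 also: 0% = acetylcholine EC80 with DMSO and 100% = DMSO without agonist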
# Numbers without * were called inactive; ! = not active in a repeat.
SMILES,CHRM5 antagonist,M4 ag,CHRM4 PAM,M5 ag,M5 PAM,CHRM4 antagonist
Cc1c(C(=O)c2ccc(Cl)cc2[N+](=O)[O-])c2ccccn2c1CCC#N,8.4,2.7,15.9,3.2,19.3*,-2.5
O=C(CCC1CCN(Cc2ccccc2O)CC1)NC1CC1,-11.0,0.2,-2.6,-6.4,21.1*,-4.7
COC(=O)C1=CN(c2ccc(F)cc2)C=C(C(=O)OC)C1c1ccc([N+](=O)[O-])cc1,17.1,-0.1,-1.5,-4.1,-7.2,-4.4
COc1ccc2nc(N(Cc3ccccc3)C(=O)CCNC(C)=O)sc2c1,0.8,0.5,-5.7,-2.1,0.5,5.7
CN(CC(=O)Nc1ccccc1Cl)C(=O)c1ccc(COc2ccccc2)cc1,7.0,8.2,-7.7,1.4,-4.5,-3.9
O=C(NC1CCCC1)C(C1CC1)n1c(C2CC2)nc2ccccc21 (stereo unspecified),0.3,1.2,23.4*,-0.5,2.6,-12.9
Cc1cc(C(=O)N2CCC2(C)C(=O)NS(=O)(=O)c2cccc(Cl)c2)nn1C (stereo unspecified),-6.8,0.6,7.8,-0.6,2.1,-4.8
CCCn1c(NC(=O)CN2C(=O)NC3(CCCC3)C2=O)nc2ccccc21,-3.5,3.2,23.2*,-1.4,-1.7,-28.3
Cc1ccc(-c2nc3sc4c(c3c(=O)n2N)CCCC4)cc1,0.9,0.0,37.7*,1.5,9.8,7.0
Cc1ccc(C)c(N2CCN(C(=O)C(Cc3ccccc3)n3cccc3)CC2)c1 (stereo unspecified),2.2,2.2,-11.6,41.7*,-23.6,-3.4
CC(NC(=O)CCNS(=O)(=O)c1ccccc1)c1ccccc1 (stereo unspecified),5.0,0.3,21.8*,-5.1,-1.4,9.7
CN1CCN(C2Cc3cc(Cl)ccc3Sc3cc(F)ccc32)CC1 (stereo unspecified),58.8*,22.8,-64.4,-17.6,-31.8,94.2*
CCOC(=O)c1cnc2c(C)cc(Cl)cc2c1NCCCN1CCOCC1,1.0,1.9,-2.0,-2.0,1.7,-9.8
O=S(=O)(c1ccc(Cl)cc1)N1CCN(C2CCN(Cc3ccccc3)CC2)CC1,-6.0,2.1,-14.8,-12.6,-44.2,14.7
O=C1/C(=C/c2ccc3c(c2)OCO3)SC(=S)N1CCC(=O)N(CCO)c1ccccc1,66.7*,6.4,-0.7,82.0*,-13.9,-7.1
COc1ccccc1-c1sc2ccccc2c1-c1ccc(OCCN2CCCCC2)cc1,-4.2,7.8,-2.3,-0.9,0.2,1.1
CCOC(=O)c1cc(N2CCCCC2)nc2ccccc12,27.6*,-0.9,-6.3,-2.7,-7.8,-1.0
Cc1c(Br)c([N+](=O)[O-])nn1C(C)C(=O)N1CCc2ccccc2C1 (stereo unspecified),20.7,1.0,-14.2,-8.2,-13.5,54.8*
O=C(Nc1nc(-c2ccccc2)cs1)c1ccc(N2CCOCC2)c([N+](=O)[O-])c1,30.1*,22.2,-34.6,11.2,-17.6,43.6*
CCOC(=O)c1cc(-c2ccc3c(c2)OCCO3)n[nH]1,-13.2,-1.0,27.2*,6.0,13.7,-16.8
CCN(CC)CCC(=O)N1c2ccccc2Sc2ccc(NC(=O)OC)cc21,-7.6,1.4,-5.3,-25.9,-19.5,-1.4
CN(C)CCCN(C(=O)CCc1ccccc1)c1nc2ccc(Br)cc2s1,5.8,33.8*,-27.5,-3.1,2.0,52.7*
NC(=O)NC(=O)COC(=O)CC12CC3CC(CC(C3)C1)C2,-7.8,1.7,9.6,1.0,20.2*,-0.7
Cc1nnsc1C(=O)NC1CCCc2c1cnn2-c1ccccc1F (stereo unspecified),7.6,10.2,-1.3,6.1,-9.1,2.7
CCOC(=O)c1c(S(=O)(=O)NCC(=O)N2CCN(c3ccc(F)cc3)CC2)c(C)n(C)c1C,6.9,2.4,-0.8,-4.7,3.4,-8.4
SMILES,CHRM5 antagonist,M4 ag,CHRM4 PAM,M5 ag,M5 PAM,CHRM4 antagonist
O=C(CSc1nnc(-c2ccccc2)o1)N1CCCCC1,3.6,0.1,-2.3,-2.7,-2.2,8.2
Cc1ccc(C)c(NC(=S)N(C)CCc2ccccn2)c1,-5.0,1.3,17.9*,-3.2,10.2,-5.0
O=C(Oc1cccc(Nc2ncnc3ccccc23)c1)c1ccccc1Cl,44.8*,15.4,-13.7,0.9,-26.8,34.4*
Oc1ccccc1CN1CCC(C(O)(c2ccccc2)c2ccccc2)CC1,3.4,1.2,-7.7,-8.3,-2.1,0.9
CC(NC=C1C(=O)OC(C)(C)OC1=O)C(=O)O (stereo unspecified),-1.5,0.7,5.2,-0.8,-4.4,-1.4
Cc1cc(-c2ccccc2)[nH]c(=O)c1S(=O)(=O)c1ccccc1,4.0,2.7,1.6,-4.0,21.1*,-2.8
CC1=C(C(=O)OCCCCCl)C(c2cc3c(cc2Br)OCO3)NC(=O)N1 (stereo unspecified),4.8,-0.2,-0.2,-5.9,-2.7,-12.7
COc1ccc(C(CNC(=O)c2cccc(NS(=O)(=O)c3ccc(C)c(F)c3)c2)N(C)C)cc1 (stereo unspecified),11.4,2.7,-9.5,-7.3,-7.0,-4.4
O=C(Nc1ccc2c(c1)OCCO2)C(C1CC1)N1CCN(c2ccc(C(F)(F)F)cn2)CC1 (stereo unspecified),7.0,-1.7,-4.6,-5.0,-6.3,4.2
CCc1cc(=O)oc2cc(C)cc(OCC(=O)NC(Cc3c[nH]c4ccc(O)cc34)C(=O)O)c12 (stereo unspecified),-2.9,0.1,20.8*,3.2,3.5,-19.7
COc1ccccc1-c1sc2ccccc2c1-c1ccc2c(c1)OCCO2,11.2,-0.3,-4.3,0.6,-7.4,12.2
CC(NC(=O)Nc1ccccc1Cl)c1ccc2c(c1)OCO2 (stereo unspecified),7.2,0.2,5.2,-5.2,-3.3,-2.2
CN(C)CCCNc1nc2cc(-c3ccc4c(ccn4C)c3)sc2c(=O)n1C,-7.5,0.8,6.0,0.5,3.8,-10.7
[N-]=[N+]=NC(c1ccccc1)C(NC(=O)c1cc(C(F)(F)F)cc(C(F)(F)F)c1)c1ccccc1 (stereo unspecified),10.8,17.5,-13.1,0.2,-16.7,30.7*
COCn1c(-c2ccccc2)nc2ccccc21,-11.5,0.6,28.8*,-3.5,2.8,-3.3
N#CCc1ccc(OCCCN2CCC(C(O)(c3ccccc3)c3ccccc3)CC2)cc1,71.1*,21.6,-13.6,-3.3,-23.6,59.5*
Cc1nn(CC(=O)Nc2ccc(N3CCOCC3)cc2)c(C)c1[N+](=O)[O-],11.4,0.7,3.2,0.1,6.8,6.2
C[C@H](CO)N1C[C@H](C)[C@@H](CN(C)Cc2ccc(Cl)c(Cl)c2)Oc2c(NC(=O)Cc3ccccc3)cccc2C1=O,7.5,20.6,-7.6,-3.1,-28.2,31.2*
